Data as given in ChEMBL document CHEMBL1143719, “Design, synthesis, and anticonvulsant activity of some sulfamides” (Bioorg Med Chem, 2007).
The source made the active and inactive calls. The calls are words filed in the database; no cut-off is given here.

What was measured:
[1] = test system: Mus musculus; assay: Anticonvulsant activity in Albino mouse at 30 mg/kg, ip after 4 hrs by MES assay; type: functional, organism-based; set-up: dose 30 mg/kg
Summary of the method: (§1)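 Mice given compound ip at 30, 100 and 300 mg/kg in 30% polyethylene glycol 400 and 10% water, 0.01 mL/g body weight. Three animals per dose. Maximal electroshock (MES) or pentylenetetrazol (PTZ) seizure tests were run 0.5 and 4 h after dosing, and animals protected were counted.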

[2] = test system: Mus musculus; assay: Neurotoxicity in Albino mouse at 30 mg/kg, ip after 0.5 hrs by RotoRod test; type: toxicity, organism-based; set-up: dose 30 mg/kg, route intraperitoneal; details: in vivo
Summary of the method: (§2)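 RotoRod neurotoxicity screen in mice dosed ip at 30, 100 and 300 mg/kg, in vehicle of 30% PEG 400 and 10% water (0.01 mL/g). Three animals per dose, tested 0.5 and 4 h after administration. Affected animals were scored per group.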

[3] = test system: Mus musculus; assay: Anticonvulsant activity in Albino mouse at 300 mg/kg, ip after 4 hrs by PTZ assay; type: functional, organism-based; set-up: dose 300 mg/kg; summary of the method: as §1
[4] = test system: Mus musculus; assay: Neurotoxicity in Albino mouse at 300 mg/kg, ip after 4 hrs by RotoRod test; type: toxicity, organism-based; set-up: dose 300 mg/kg, route intraperitoneal; details: in vivo; summary of the method: as §2
[5] = test system: Mus musculus; assay: Anticonvulsant activity in Albino mouse at 300 mg/kg, ip after 4 hrs by MES assay; type: functional, organism-based; set-up: dose 300 mg/kg; summary of the method: as §1
[6] = test system: Mus musculus; assay: Anticonvulsant activity in Albino mouse at 100 mg/kg, ip after 0.5 hrs by PTZ assay; type: functional, organism-based; set-up: dose 100 mg/kg; summary of the method: as §1
[7] = test system: Mus musculus; assay: Neurotoxicity in Albino mouse at 100 mg/kg, ip after 4 hrs by RotoRod test; type: toxicity, organism-based; set-up: dose 100 mg/kg, route intraperitoneal; details: in vivo; summary of the method: as §2
[8] = test system: Mus musculus; assay: Anticonvulsant activity in Albino mouse at 100 mg/kg, ip after 4 hrs by PTZ assay; type: functional, organism-based; set-up: dose 100 mg/kg; summary of the method: as §1
[9] = test system: Mus musculus; assay: Anticonvulsant activity in Albino mouse at 300 mg/kg, ip after 0.5 hrs by MES assay; type: functional, organism-based; set-up: dose 300 mg/kg; summary of the method: as §1
[10] = test system: Mus musculus; assay: Neurotoxicity in Albino mouse at 300 mg/kg, ip after 0.5 hrs by RotoRod test; type: toxicity, organism-based; set-up: dose 300 mg/kg, route intraperitoneal; details: in vivo; summary of the method: as §2
[11] = test system: Mus musculus; assay: Neurotoxicity in Albino mouse at 100 mg/kg, ip after 0.5 hrs by RotoRod test; type: toxicity, organism-based; set-up: dose 100 mg/kg, route intraperitoneal; details: in vivo; summary of the method: as §2
[12] = test system: Mus musculus; assay: Anticonvulsant activity in Albino mouse at 300 mg/kg, ip after 0.5 hrs by PTZ assay; type: functional, organism-based; set-up: dose 300 mg/kg; summary of the method: as §1
[13] = test system: Mus musculus; assay: Anticonvulsant activity in Albino mouse at 100 mg/kg, ip after 4 hrs by MES assay; type: functional, organism-based; set-up: dose 100 mg/kg; summary of the method: as §1
[14] = test system: Mus musculus; assay: Anticonvulsant activity in Albino mouse at 30 mg/kg, ip after 0.5 hrs by MES assay; type: functional, organism-based; set-up: dose 30 mg/kg; summary of the method: as §1
[15] = test system: Mus musculus; assay: Anticonvulsant activity in Albino mouse at 30 mg/kg, ip after 0.5 hrs by PTZ assay; type: functional, organism-based; set-up: dose 30 mg/kg; summary of the method: as §1
[16] = test system: Mus musculus; assay: Neurotoxicity in Albino mouse at 30 mg/kg, ip after 4 hrs by RotoRod test; type: toxicity, organism-based; set-up: dose 30 mg/kg, route intraperitoneal; details: in vivo; summary of the method: as §2
[17] = test system: Mus musculus; assay: Anticonvulsant activity in Albino mouse at 100 mg/kg, ip after 0.5 hrs by MES assay; type: functional, organism-based; set-up: dose 100 mg/kg; summary of the method: as §1
[18] = test system: Mus musculus; assay: Anticonvulsant activity in Albino mouse at 30 mg/kg, ip after 4 hrs by PTZ assay; type: functional, organism-based; set-up: dose 30 mg/kg; summary of the method: as §1
[19] = test system: Mus musculus; assay: Neurotoxicity in intraperitoneally dosed Albino mouse at 481 umol/kg by RotoRod test; type: toxicity, organism-based; details: in vivo, ip
Summary of the method: (§3)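 Median neurotoxic dose in albino mice given compound ip in 30% PEG 400 and 10% water, at the time of peak effect. Six animals per dose were tested on RotoRod and the percentage showing minimal neurotoxicity was recorded. Where TD50 could not be completed, the highest dose tested is reported.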

[20] = species on record: Mus musculus; assay: Protective index, ratio of TD50 against Albino mouse to ED50 for Albino mouse; type: functional
[21] = test system: Mus musculus; assay: (§4) Neurotoxicity in intraperitoneally dosed Albino mouse by RotoRod test; type: toxicity, organism-based; details: in vivo, ip; summary of the method: as §3
[22] = as §4; type: toxicity, organism-based; details: Albino, in vivo, ip; summary of the method: as §3
[23] = test system: Mus musculus; assay: Anticonvulsant activity assessed as time of peak effect in intraperitoneally dosed Albino mouse by MES assay; type: functional
Summary of the method: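 Phase II quantification in albino mice (ip; 30% PEG 400 and 10% water vehicle). Time of peak effect was determined first. Groups of six mice then received different doses at that time. MES ED50 is the dose protecting 50% of animals, in µmol/kg.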

[24] = test system: Mus musculus; assay: Anticonvulsant activity in intraperitoneally dosed Albino mouse at 481 umol/kg by PTZ assay; type: functional, organism-based
Summary of the method: (§5)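 Phase II PTZ test in albino mice dosed ip (30% PEG 400 and 10% water), at the predetermined time of peak effect, in groups of six animals.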

[25] = test system: Mus musculus; assay: Anticonvulsant activity in intraperitoneally dosed Albino mouse at 1613 umol/kg by PTZ assay; type: functional, organism-based; summary of the method: as §5
[26] = test system: Mus musculus; assay: Neurotoxic time of peak effect in intraperitoneally dosed Albino mouse by RotoRod test; type: ADME, organism-based; details: in vivo, ip; summary of the method: as §3
[27] = test system: Mus musculus; assay: Anticonvulsant activity in intraperitoneally dosed Albino mouse by MES assay; type: functional; details: ip

SMILES | Activity [1] | Activity [2] | Activity [3] | Activity [4] | Activity [5] | Activity [6] | Activity [7] | Activity [8] | Activity [9] | Activity [10] | Activity [11] | Activity [12] | Activity [13] | Activity [14] | Activity [15] | Activity [16] | Activity [17] | Activity [18] | further results
CCCCN(CCCC)S(=O)(=O)N(CCCC)CCCC | inactive | Non-toxic | inactive | Non-toxic | inactive | inactive | Non-toxic | inactive | inactive | Non-toxic | Non-toxic | inactive | inactive | inactive | inactive | Non-toxic | inactive |  | 
CCCN(CCC)S(N)(=O)=O | inactive | Toxic |  |  |  |  | Toxic |  |  |  | Toxic |  |  | inactive | inactive | Toxic |  | inactive | 
CCCCN(CCCC)S(=O)(=O)NC(=O)OC(C)(C)C |  | Non-toxic | inactive | Non-toxic |  | inactive | Non-toxic | inactive |  | Non-toxic | Non-toxic | inactive | inactive | inactive | inactive | Non-toxic |  | inactive | 
CCCCNS(=O)(=O)NCCCC [BUTYL(BUTYLSULFAMOYL)AMINE] | inactive | Non-toxic |  |  |  | inactive | Non-toxic | inactive |  |  | Non-toxic |  | inactive |  | inactive | Non-toxic |  | inactive | Activity [19]: 0%; PI [20]: >1.6; Activity [21]: 0%; TD50 [22]: > 481 µmol/kg; Activity [23]: 2 h; Activity [24]: inactive
O=S(=O)(N1CCOCC1)N1CCOCC1 | inactive | Non-toxic |  |  |  | inactive | Non-toxic | inactive |  |  | Non-toxic |  | inactive | inactive | inactive | Non-toxic | inactive | inactive | 
CCCCNS(N)(=O)=O |  | Non-toxic |  |  |  | inactive | Non-toxic | inactive |  | Toxic |  |  |  | inactive | inactive | Non-toxic | inactive | inactive | 
CC(C)(C)OC(=O)NS(=O)(=O)NCc1ccccc1 | inactive | Non-toxic | inactive | Non-toxic | inactive | inactive | Non-toxic | inactive | inactive | Non-toxic | Non-toxic | inactive | inactive | inactive | inactive | Non-toxic | inactive | inactive | 
CCCN(CCC)S(=O)(=O)NC(=O)OC(C)(C)C | inactive | Non-toxic | inactive | Non-toxic | inactive | inactive | Non-toxic | inactive |  | Non-toxic | Non-toxic | inactive | inactive | inactive | inactive | Non-toxic | inactive | inactive | 
O=S(=O)(NC1CC1)NC1CC1 | inactive | Non-toxic | inactive | Non-toxic | inactive | inactive | Non-toxic | inactive | inactive | Non-toxic | Non-toxic | inactive | inactive | inactive | inactive | Non-toxic | inactive | inactive | 
NS(=O)(=O)NCc1ccccc1 |  | Non-toxic | inactive | Non-toxic | Active | inactive | Non-toxic | inactive | Active | Non-toxic | Non-toxic | inactive |  |  | inactive | Non-toxic | Active | inactive | Activity [25]: inactive; Activity [26]: 0.5 h; PI [20]: 5.9; TD50 [22]: 1420 µmol/kg; Activity [23]: 0.5 h; ED50 [27]: 239 µmol/kg
CCCCN(CCCC)S(N)(=O)=O | inactive | Non-toxic |  | Toxic |  |  | Non-toxic | inactive |  | Toxic | Non-toxic |  | inactive | inactive | inactive | Non-toxic |  | inactive | 
CCCN(CCC)S(=O)(=O)N(CCC)CCC | inactive | Non-toxic | inactive | Non-toxic | inactive | inactive | Non-toxic | inactive | inactive | Non-toxic | Non-toxic | inactive | inactive | inactive | inactive | Non-toxic | inactive | inactive | 
CCCNS(=O)(=O)NCCC | inactive | Non-toxic | inactive | Non-toxic | inactive |  | Non-toxic | inactive | Active |  | Non-toxic | Active | inactive | inactive | inactive | Non-toxic | inactive |  | 
CCCCNS(=O)(=O)NC(=O)OC(C)(C)C | inactive | Non-toxic | inactive | Non-toxic |  | inactive | Non-toxic | inactive | Active | Non-toxic | Non-toxic | inactive |  |  | inactive | Non-toxic | Active | inactive | 
